These results are taken from ChEMBL document CHEMBL1138606, “The discovery of tropane derivatives as nociceptin receptor ligands for the management of cough and anxiety” (Bioorg Med Chem Lett, 2009).

Data set [1] in a line: Half life in rat at 3 mg/kg, po. Format: ADME, organism-based. Further details: dose 3 mg/kg, route oral. Particulars: in vivo.
Data set [2] has as its system Rattus norvegicus. The experiment in a line: Anxiolytic activity in po dosed CD rats assessed as suppression of conditioned paw licking administered twice per day for 14 days measured after 2 hrs of last dose. Format: functional.
In data set [3] the target is T1, Cytochrome P450 2C9 (Homo sapiens, UniProt P11712). The data set is described as follows: Inhibition of CYP2C9 co-incubated with substrate. Format: ADME.
The species entered for data set [4] is Cavia porcellus. The experiment in a line: Anxiolytic activity in Dunkin-Hartley guinea pig pup assessed as reduction in number of vocalization produced due to separation measured after 2 hrs. It is filed as functional.
A short description of data set [5]: Oral bioavailability in rat at 3 mg/kg. It is filed as ADME, organism-based. Particulars: in vivo.
The target in another data set is Cytochrome P450 3A4 (Homo sapiens, UniProt P08684). The experiment in a line: Inhibition of CYP3A4. Format: ADME.
The nature of data set [6]: Clearance in human hepatocytes measured per 10^6 cells. It is filed as ADME, cell-based, Liver, Hepatocyte.
The nature of data set [7]: Cmax in rat at 3 mg/kg, po. Format: ADME, organism-based. Further details: dose 3 mg/kg, route oral. The following applies: in vivo.
The nature of data set [8]: AUC (0 to 24 hrs) in rat at 3 mg/kg, po. Further details: time < 24 hr, dose 3 mg/kg, route oral. The following applies: plasma. It is filed as ADME, organism-based.
A short description of data set [9]: Clearance in rat at 3 mg/kg, po. It is filed as ADME, organism-based. Further details: dose 3 mg/kg, route oral. Particulars: in vivo.
Data set [10] deals with Rattus norvegicus. The experiment in a line: Anxiolytic activity in po dosed CD rats assessed as suppression of conditioned paw licking administered twice per day for 14 days measured after 2 hrs of last dose in presence of […]. Format: functional, organism-based.
Data set [11] concerns Cavia porcellus. The experiment in a line: Antitussive activity against capsaicin-induced cough in po dosed Hartley guinea pig model after 2 hrs. Format: functional.
Another data set concerns the target Cytochrome P450 2D6 (Homo sapiens, UniProt P10635). The experiment in a line: Inhibition of CYP2D6. Format: ADME.
The subject of data set [12] is Rattus norvegicus. The data set is described as follows: Volume of distribution at steady state in rat at 3 mg/kg, po. It is filed as ADME, organism-based. Further details: dose 3 mg/kg, route oral. The following applies: in vivo.
The target in data set [13] is T1, Cytochrome P450 2C9. The experiment in a line: Inhibition of CYP2C9 pre-incubated before addition of substrate. Format: ADME.
Data set [14] concerns the target T2, Nociceptin receptor (Homo sapiens, UniProt P41146). The data set is described as follows: Displacement of [125I][Tyr14]nociceptin from human cloned NOP receptor expressed in CHO cells. Format: cell-based. A general note: In a radioligand displacement assay an active substance lowers the binding of a labelled ligand.
Data set [15] deals with T2, Nociceptin receptor. The experiment in a line: Agonist activity at human NOP assessed as stimulation of GDP-induced [35S]GTPgammaS binding. It is filed as functional. Summed up: (§1)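 Functional agonism measured as enhancement of [35S]GTPγS binding in the presence of GDP, using membranes from cells transfected with the receptor. Values are means of 2–3 experiments.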
A general note: Binding of GTPγS marks nucleotide exchange on a G protein.

Data set [16] concerns the target T3, Nuclear receptor subfamily 1 group I member 2 (Homo sapiens, UniProt O75469).
T3 sequence (O75469 whole entry): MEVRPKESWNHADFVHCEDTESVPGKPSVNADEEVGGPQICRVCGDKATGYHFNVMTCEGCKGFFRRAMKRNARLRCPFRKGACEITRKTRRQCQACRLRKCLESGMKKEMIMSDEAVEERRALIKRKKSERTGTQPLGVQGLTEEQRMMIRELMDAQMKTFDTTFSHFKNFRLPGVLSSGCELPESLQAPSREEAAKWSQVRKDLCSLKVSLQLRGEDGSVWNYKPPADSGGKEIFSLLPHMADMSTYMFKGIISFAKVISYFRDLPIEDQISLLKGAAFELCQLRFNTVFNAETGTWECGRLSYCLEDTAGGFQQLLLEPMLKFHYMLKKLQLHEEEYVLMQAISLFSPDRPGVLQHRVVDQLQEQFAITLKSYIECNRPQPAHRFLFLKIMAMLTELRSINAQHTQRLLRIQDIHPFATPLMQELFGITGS
The experiment in a line: Activity at human PXR assessed as induction of CYP3A4 activity in human hepatocytes at 1 uM relative to rifampicin. Format: cell-based, Hepatocyte.

Data set [17] has as its target T4, Mu-type opioid receptor (Homo sapiens, UniProt P35372). The experiment in a line: Displacement of [3H]diprenorphine from human mu opioid receptor expressed in CHO cells. Format: cell-based.
Data set [18] has as its target Delta-type opioid receptor (Homo sapiens, UniProt P41143). The experiment in a line: Displacement of [3H]diprenorphine from human delta opioid receptor expressed in CHO cells. Format: cell-based.
For data set [19], the target named is Kappa-type opioid receptor (Homo sapiens, UniProt P41145). The data set is described as follows: Displacement of [3H]diprenorphine from human kappa opioid receptor expressed in CHO cells. Format: cell-based.
In data set [20] the target is T4, Mu-type opioid receptor. The data set is described as follows: Agonist activity at human mu opioid assessed as stimulation of GDP-induced [35S]GTPgammaS binding. Format: functional. In short, it runs like this:
as §1

In data set [21] the test system is Cavia porcellus. The experiment in a line: Antitussive activity against capsaicin-induced cough in po dosed Hartley guinea pig model after 2 hrs in presence naltrexone. Format: functional, organism-based.
For data set [22], the system named is Cavia porcellus. The experiment in a line: Antitussive activity against capsaicin-induced cough in po dosed Hartley guinea pig model after 2 hrs in presence J113397. Format: functional, organism-based.
Data set [23] deals with Cavia porcellus. The experiment in a line: Antitussive activity against capsaicin-induced cough in po dosed Hartley guinea pig model after 2 hrs in presence naloxone. Format: functional, organism-based.

SMILES strings stand for the structures. pEC50, pIC50, pKi: −log10 of the molar value. Activity calls are given as the source filed them. No cut-off for these calls is given here.

T4 sequence (P35372 whole entry): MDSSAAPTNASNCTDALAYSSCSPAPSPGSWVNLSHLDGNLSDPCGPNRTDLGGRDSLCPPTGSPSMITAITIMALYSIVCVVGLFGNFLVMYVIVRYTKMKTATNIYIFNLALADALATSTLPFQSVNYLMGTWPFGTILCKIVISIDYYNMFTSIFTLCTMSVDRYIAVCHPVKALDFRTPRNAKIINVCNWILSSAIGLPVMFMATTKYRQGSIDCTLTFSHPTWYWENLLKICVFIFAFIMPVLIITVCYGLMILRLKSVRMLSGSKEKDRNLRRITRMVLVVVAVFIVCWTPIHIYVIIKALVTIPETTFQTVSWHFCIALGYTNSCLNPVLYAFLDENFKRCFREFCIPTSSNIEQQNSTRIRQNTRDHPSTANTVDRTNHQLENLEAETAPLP
T2 sequence (P41146 whole entry): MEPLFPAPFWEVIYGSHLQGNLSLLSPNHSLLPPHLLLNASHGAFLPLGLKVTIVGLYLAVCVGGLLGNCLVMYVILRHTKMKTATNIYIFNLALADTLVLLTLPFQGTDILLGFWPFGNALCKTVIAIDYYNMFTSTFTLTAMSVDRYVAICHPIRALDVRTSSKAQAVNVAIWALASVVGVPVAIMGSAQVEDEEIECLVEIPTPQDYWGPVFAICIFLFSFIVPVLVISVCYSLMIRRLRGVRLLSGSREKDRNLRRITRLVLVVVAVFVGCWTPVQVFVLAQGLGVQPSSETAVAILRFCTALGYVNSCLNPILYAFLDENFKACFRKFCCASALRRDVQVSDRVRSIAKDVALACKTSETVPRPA
Chain of Delta-type opioid receptor (P41143 whole entry): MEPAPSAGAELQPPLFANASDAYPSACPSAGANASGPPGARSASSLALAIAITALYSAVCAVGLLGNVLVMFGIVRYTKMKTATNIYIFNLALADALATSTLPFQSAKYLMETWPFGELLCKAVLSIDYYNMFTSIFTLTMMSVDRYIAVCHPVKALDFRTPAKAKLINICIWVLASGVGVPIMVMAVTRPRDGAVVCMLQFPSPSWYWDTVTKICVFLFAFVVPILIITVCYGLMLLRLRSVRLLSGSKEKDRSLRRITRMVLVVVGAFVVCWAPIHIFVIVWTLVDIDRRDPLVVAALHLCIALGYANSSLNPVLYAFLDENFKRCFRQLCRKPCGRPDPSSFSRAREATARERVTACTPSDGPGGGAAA
T1 sequence (P11712 whole entry): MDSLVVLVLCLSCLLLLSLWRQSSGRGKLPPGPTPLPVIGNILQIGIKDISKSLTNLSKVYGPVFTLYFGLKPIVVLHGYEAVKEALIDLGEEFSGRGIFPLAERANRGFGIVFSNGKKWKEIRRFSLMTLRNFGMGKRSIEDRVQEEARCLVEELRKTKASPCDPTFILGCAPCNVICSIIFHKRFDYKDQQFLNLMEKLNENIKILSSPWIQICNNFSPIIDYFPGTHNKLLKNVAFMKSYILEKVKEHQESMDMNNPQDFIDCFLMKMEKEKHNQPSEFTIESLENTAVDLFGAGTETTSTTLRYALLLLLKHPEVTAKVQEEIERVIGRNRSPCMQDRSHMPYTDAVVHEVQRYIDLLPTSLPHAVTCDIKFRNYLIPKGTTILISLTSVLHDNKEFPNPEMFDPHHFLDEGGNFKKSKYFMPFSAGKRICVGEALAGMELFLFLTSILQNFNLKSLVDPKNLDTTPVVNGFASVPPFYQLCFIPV
Chain of Kappa-type opioid receptor (P41145 whole entry): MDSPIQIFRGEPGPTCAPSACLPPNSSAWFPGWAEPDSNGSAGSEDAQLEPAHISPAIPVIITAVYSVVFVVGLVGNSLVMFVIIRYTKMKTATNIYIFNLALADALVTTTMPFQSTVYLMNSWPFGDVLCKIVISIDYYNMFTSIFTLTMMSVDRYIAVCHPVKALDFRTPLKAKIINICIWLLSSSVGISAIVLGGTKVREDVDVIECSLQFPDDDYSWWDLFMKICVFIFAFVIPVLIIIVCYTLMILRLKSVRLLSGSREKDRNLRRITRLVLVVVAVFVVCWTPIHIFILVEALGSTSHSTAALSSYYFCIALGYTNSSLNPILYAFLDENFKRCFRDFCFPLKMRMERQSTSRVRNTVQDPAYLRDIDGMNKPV
Chain of Cytochrome P450 2D6 (P10635 whole entry): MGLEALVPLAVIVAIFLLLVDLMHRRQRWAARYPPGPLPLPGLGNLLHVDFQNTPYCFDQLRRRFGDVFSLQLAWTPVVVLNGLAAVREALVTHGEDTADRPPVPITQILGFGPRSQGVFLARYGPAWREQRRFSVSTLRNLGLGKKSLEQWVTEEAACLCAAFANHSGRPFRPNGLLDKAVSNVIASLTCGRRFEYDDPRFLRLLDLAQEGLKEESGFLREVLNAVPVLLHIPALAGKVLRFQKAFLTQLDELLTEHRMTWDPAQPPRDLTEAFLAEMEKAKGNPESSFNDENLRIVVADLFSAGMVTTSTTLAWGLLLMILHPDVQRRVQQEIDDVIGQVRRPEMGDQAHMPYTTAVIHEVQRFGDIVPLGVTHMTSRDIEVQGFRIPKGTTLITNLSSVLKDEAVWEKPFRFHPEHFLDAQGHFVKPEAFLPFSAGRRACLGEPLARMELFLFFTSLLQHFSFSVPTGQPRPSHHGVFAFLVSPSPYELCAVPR
Chain of Cytochrome P450 3A4 (P08684 whole entry): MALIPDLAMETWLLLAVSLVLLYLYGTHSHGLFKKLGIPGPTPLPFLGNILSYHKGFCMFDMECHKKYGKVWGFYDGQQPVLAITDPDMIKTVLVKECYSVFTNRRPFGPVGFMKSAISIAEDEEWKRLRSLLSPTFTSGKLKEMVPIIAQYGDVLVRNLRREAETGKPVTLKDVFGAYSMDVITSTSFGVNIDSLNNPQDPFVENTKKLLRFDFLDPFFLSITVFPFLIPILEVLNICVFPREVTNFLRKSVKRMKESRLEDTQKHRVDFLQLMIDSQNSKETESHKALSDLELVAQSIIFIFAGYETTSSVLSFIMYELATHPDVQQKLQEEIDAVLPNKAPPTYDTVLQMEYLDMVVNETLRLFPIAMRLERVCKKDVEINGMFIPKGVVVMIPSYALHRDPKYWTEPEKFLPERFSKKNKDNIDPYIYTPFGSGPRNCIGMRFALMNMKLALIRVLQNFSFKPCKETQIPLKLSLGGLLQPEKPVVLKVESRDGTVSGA

In the case of `NC(=O)C1(c2ccccc2)CC2CCC(C1)N2C(c1ccccc1Cl)c1ccccc1Cl` (configuration not stated), the half-life (commonly the time in which the quantity being followed falls by half) in data set [1] is 1.8 h. Further, the results for the ED50 in the data set with Rattus norvegicus [2], in the data set filed under Cavia porcellus [4] and in the data set with Cavia porcellus [11] were 1.4 mg/kg, 0.4 mg/kg and 0.3 mg/kg, respectively. The pIC50 (in general, −log10 of the IC50, conventionally taken in molar units) at Cytochrome P450 2C9 [3] was 5.10; on Cytochrome P450 3A4, below 4.52; at Cytochrome P450 2D6, below 4.52; against Cytochrome P450 2C9 [13] it was 4.72. The bioavailability (in general, dose-corrected exposure relative to a reference, in per cent) in data set [5] came to 37%. In data set [6], the hepatocyte CLint (in general, the capacity of the preparation to metabolise the compound, expressed as a volume cleared per time) is 3 µL/min/1e6 cells. Also, in data set [7], the Cmax (commonly the peak of the concentration-time curve) is 80 nM. For the same compound, the AUC(0-t) – broadly, the area under the concentration-time curve up to a stated or last time point – at 24 h in data set [8] came to 0.54 µM·h. Further, the CL/F (as a rule, the apparent clearance, not corrected for the fraction that reaches the circulation) in data set [9] worked out at 73 mL/min/kg. Besides, the result with Rattus norvegicus [10] was inactive. For the same compound, the Vdss in the data set on Rattus norvegicus [12] stood at 9.1 L/kg.

`NC(=O)C1(c2ccc(F)cc2)CC2CCC(C1)N2C(c1ccccc1Cl)c1ccccc1Cl` (configuration not stated) had a half-life in [1] of 1.8 h. For the same compound, the pKi (commonly the negative decadic logarithm of the Ki, by convention in mol/L) on Nociceptin receptor [14] is 7.80; on Mu-type opioid receptor [17], 6.90; in [18], 5.98; in [19], 6.12. The ED50 (in general, the dose at which the effect has come halfway, by size or by number of responders) in the data set with Rattus norvegicus [2] turned out to be 2.7 mg/kg; in the data set listed under Cavia porcellus [4], 0.2 mg/kg; in the data set with Cavia porcellus [11], 0.03 mg/kg. Moreover, the pEC50 (in general, the negative decadic logarithm of the EC50, by convention in mol/L) was 7.85 at Nociceptin receptor [15] and 6.02 on Mu-type opioid receptor [20]. In [5], the bioavailability was determined as 45%. For the same compound, the highest concentration (Cmax) in data set [7] amounted to 250 nM. Besides, in data set [8], the area under the curve AUC(0-t) at 24 h came to 1.27 µM·h. In addition, the CL/F in data set [9] was determined as 33 mL/min/kg. Moreover, the Ratio in [16] stood at 0.27. Besides, the Vdss in the data set on Rattus norvegicus [12] is 1.8 L/kg.

Turning to `OC1(c2ccccc2)CC2CCC(C1)N2C(c1ccccc1Cl)c1ccccc1Cl` (configuration not stated), the pKi on Nociceptin receptor [14] was 8.47; at Mu-type opioid receptor [17], 7.66; in data set [18], 5.50; in data set [19] it was 6.96. Besides, the median effective dose (ED50) was determined as 1.4 mg/kg in the data set on Rattus norvegicus [2], 0.4 mg/kg in the data set filed under Cavia porcellus [4] and 0.4 mg/kg in the data set with Cavia porcellus [11]. Also, the outcome in the data set with Cavia porcellus [21] and in the data set on Cavia porcellus [23] was Active. Moreover, the result in the data set with Cavia porcellus [22] was inactive. The pEC50 on Mu-type opioid receptor [20] is 6.47.
